An excerpt weighted towards active compounds, which were near 3.5% of everything screened.
RGS4 inh: human RGS4 inhibition; hit rate 0.45% among 310,000; HEK293 M3R/RGS4 inducible, Fluo-4 calcium flux; stronger effect = higher value; triggered by carbachol at its EC20; B-score at 10 µM; P49798;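 active = B-score, a plate-corrected calcium signal, over three deviations above library mean, with baseline fluorescence within five deviations of library mean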;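 note: RGS4 expression induced by doxycycline in cells with stable M3 receptor; B-score is computed from the integrated fluorescence ratio over baseline after carbachol; higher B-score means a larger calcium signal and so more RGS4 inhibition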
Target sequence (P49798 whole entry, looked up): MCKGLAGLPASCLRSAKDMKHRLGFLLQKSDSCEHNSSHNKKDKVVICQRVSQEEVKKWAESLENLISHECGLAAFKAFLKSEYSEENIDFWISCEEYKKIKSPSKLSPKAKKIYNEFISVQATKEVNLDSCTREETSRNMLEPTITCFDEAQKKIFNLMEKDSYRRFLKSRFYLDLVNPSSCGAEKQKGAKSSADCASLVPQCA
MrgX1 PAM: human MrgX1 positive allosteric modulation, primary screen | MrgX1-HEK293, Fluo-4 calcium flux, FDSS; stronger effect = higher value | hit rate 0.63% among 310,000 | AID 588675 | B-score at 10 µM | Q96LB2;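 active = plate-corrected calcium response at least 3 library SD above typical, normal starting fluorescence, not activating the receptor alone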;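 note: compound read alongside a low EC10 to EC30 dose of BAM8-22 agonist; peak minus trough fluorescence over baseline measured at the second addition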
Target sequence (Q96LB2 whole entry, looked up): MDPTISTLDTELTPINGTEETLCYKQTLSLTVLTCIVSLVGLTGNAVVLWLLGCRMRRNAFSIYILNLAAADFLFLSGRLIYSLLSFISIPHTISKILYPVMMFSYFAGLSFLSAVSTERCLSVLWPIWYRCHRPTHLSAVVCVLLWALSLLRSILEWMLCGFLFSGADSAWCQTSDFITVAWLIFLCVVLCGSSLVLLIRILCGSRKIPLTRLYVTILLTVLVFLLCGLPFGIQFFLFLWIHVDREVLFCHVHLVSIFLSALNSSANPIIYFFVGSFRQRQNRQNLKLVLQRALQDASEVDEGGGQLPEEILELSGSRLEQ
MrgX1 antag: blocks BAM8-22 activation of human MrgX1 receptor; MRGX1-HEK293 calcium flux, Fluo-4, BAM8-22 antagonism; stronger effect = lower value; B-score at 10 µM; hit rate 1.3% among 310,000;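 active = calcium-response B-score plate-corrected more than 3 library SD below zero, starting fluorescence within 5 deviations, no agonist response on first addition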;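 note: peak minus trough fluorescence over baseline after final BAM8-22 challenge near maximal dose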
MrgX1 agonist: agonists of human MrgX1 receptor; Q96LB2; MrgX1-HEK293 cells, Fluo-4 calcium fluorescence, agonist mode; stronger effect = higher value; B-score at 10 µM; hit rate 0.44% among 310,000;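 active = calcium response B-score plate-corrected fluorescence ratio at least 3 library SD, with starting fluorescence B-score inside 5 SD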
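times = overnight plating, then 30 min 37 °C plus 30 min room-temperature dye loading | assay system = stable human MrgX1 HEK293 cell line | input = fifteen thousand cells per well | signal = kinetic calcium dye fluorescence, Fluo-4 NW | dosing = compound delivered in addition one of three | read-out = B-scored fluorescence response ratio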
RGS4 act: potentiators or activators of RGS4. HEK293 M3R/inducible RGS4, carbachol calcium flux Fluo4; stronger effect = lower value. AID 463111. hit rate 0.92% among 310,000. B-score at 10 µM;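 active = B-score of the integrated calcium signal more than 4 SD below the library mean, with starting fluorescence not abnormally high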;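 note: negative B-score means reduced calcium response which marks RGS4 activation or potentiation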
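Material: Inducible-RGS4 HEK293 cells carrying M3 receptor; also added: carbachol at ECmax as muscarinic agonist stimulus; incubation: compound preincubation 20 min at room temperature before agonist; signal: Fluo4-AM (2 µM) calcium-flux fluorescence, kinetic read; measure: integrated calcium ratio converted to B score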
A number is an active result; - = inactive; . = no result shown.

SMILES	RGS4 inh	MrgX1 PAM	MrgX1 antag	MrgX1 agonist	RGS4 act
COCCn1c(C)cc(C(=O)COC(=O)c2ccc([N+](=O)[O-])o2)c1C	-	-	-	-	-
C/C(CC(C)(C)C1CCCCC1)=N\NC(N)=S	-	-	-8.7	-	-
CC(C)c1ccccc1NC(=O)COC(=O)c1c2c(nc3ccccc13)CCN(Cc1ccccc1)C2	-	-	-	-	-8.1
CCOC(=O)c1cc2c(ccn2C)n1Cc1ccc(Cl)cc1	-	-	-	-	-
CN(CC(=O)NCCc1ccc(S(N)(=O)=O)cc1)S(=O)(=O)c1cccc2nsnc12	-	-	-	-	-
O=C(c1c(F)c(F)c(F)c(F)c1F)N1CCN(c2cccc(C(F)(F)F)c2)CC1	-	-	-	-	-7.18
O=C1CCCC(O)=C1N=Nc1ccc(C(=O)O)cc1	-	-	-	-	-
COC(=O)C1=NNC2C(=O)N(c3ccc(C)cc3)C(=O)C12 (stereo not given)	-	-	-	-	-
CCNc1nc(NCC)nc(SCCOC(=O)Nc2ccccc2)n1	-	7.69	-	-	-
CCOc1ccc(C(=O)NCC(=O)NNC(=O)C2COc3ccccc3O2)cc1OCC (stereo not given)	-	-	-5.38	-	-
COC(=O)CN1C(=O)N/C(=C/c2ccc(OC)cc2)C1=O	-	-	-	43	-
O=C1CC(C(=O)N2CCN(c3ccccc3O)CC2)CN1Cc1ccccc1 (stereo not given)	-	-	-	-	-
O=C(CCC1CCCCC1)NCCN1C2=NC[C@H](Cc3ccccc3)N2C[C@H]1Cc1ccc(O)cc1	-	-	-	-	-8
COc1ccc(/C=C/C(=O)C2C(=O)C=C(C)OC2=O)cc1O (stereo not given)	-	-	-4.67	-	-
Cc1cccc(N2CCN(C(=O)c3cccc(N4C(=O)C5C6C=CC(C6)C5C4=O)c3)CC2C)c1 (stereo not given)	-	-	-	-	-
COCCn1c(SCc2cccnc2)nnc1-c1ccco1	-	-	-	-	-
CN(C)c1ccc(/C=C2/NC(=O)NC2=O)cc1	-	-	-	-	-
Cc1cccc(NS(=O)(=O)c2cc(C(=O)N3CCOCC3)ccc2Cl)c1	-	-	-	-	-
COc1ccc(-c2nn(-c3ccccc3)cc2/C=C2/SC(=S)N(CCC(=O)O)C2=O)cc1	-	-	-6.04	-	-7.23
N#CC1=C2N=C(N)c3c(sc4c3CCCCC4)N2C2=C(C(=O)CCC2)C1c1ccccc1 (stereo not given)	-	-	-	-	-
NC[C@H](O)c1ccc(O)c(O)c1	.	-	-	38.7	.
COc1ccc(CCNC(=O)CN(c2cccc([N+](=O)[O-])c2)S(C)(=O)=O)cc1OC	-	-	-	-	-
COC(=O)C1CCCCN1C(=O)c1ccc2oc(Cc3ccccc3)nc2c1 (stereo not given)	-	-	-5.34	-	-
Cc1ccc(C(=O)NN2C(=O)C3C4c5ccccc5C(c5ccccc54)C3C2=O)cc1 (stereo not given)	-	-	-	-	-
CNc1nc(C)nc(-n2nc(C)cc2C)n1	-	-	-	-	-
SMILES	RGS4 inh	MrgX1 PAM	MrgX1 antag	MrgX1 agonist	RGS4 act
CCCCCc1ccc(OCCOCCn2c[n+](C)c3ccccc32)c(CCCCC)c1	-	.	.	.	-7.6
Cc1ccc(-n2ncc3c2CC(C)(C)CC3NC(=O)CCN2CCCO2)cc1 (stereo not given)	-	-	-	-	-
C=CC[n+]1c(-c2ccc(OCC)cc2)csc1NNC(=O)Nc1ccccc1	-	-	-6.23	-	-
Cc1nn(-c2ccccc2)c(C)c1/C=N/NC(=O)c1cccs1	-	-	-7.06	-	-
Cc1ccc(OCC(O)Cn2c(N3CCCCC3)nc3c2c(=O)[nH]c(=O)n3C)cc1C (stereo not given)	-	-	-	-	-
COc1ccc2cc(-c3[nH]ncc3CN3CCCCO3)ccc2c1	-	-	-	35	-
CSc1ncc(C(=O)Nc2cccc(Cl)c2)c(C)n1	-	-	-	-	-
CCOc1ccc(S(=O)(=O)Nc2ccc(C(=O)NCC3(N4CCCCC4)CCCCC3)cc2)cc1	-	-	-9.8	-	-
CCCc1nnc(NC(=O)C(=O)NCCN(CC)CC)s1	-	.	.	.	-7.3
CCOc1cc(/C=N/NC(=O)c2nn(C)cc2Br)ccc1OCc1ccccc1	-	-	-6.81	-	-
O=C(c1nn(Cc2ccccc2)c(=O)c2ccccc12)N1CCc2ccccc2C1	-	-	-	-	-8.54
CCCn1nc(C(=O)NNC(=O)C2CSC3(C)CCC(=O)N23)c2ccccc2c1=O (stereo not given)	-	-	-	-	-
Cc1ccc(N=C2C(=O)Nc3ccccc32)cc1	-	-	-	42.3	-
Cc1ccc(-c2nn(-c3ccccc3)cc2C=C2C(=O)CC(C)(C)CC2=O)cc1	11	-	-	-	-
CCOC(=O)c1c(NC(=O)CSc2c[nH]c3ccccc23)sc2c1CCC2	-	-	-	-	-7.1
O=[N+]([O-])c1ccc(NC(=S)NCCc2ccc(Cl)cc2)cc1	-	-	-6	-	-
CCc1ccc2nc(N(CCCN(C)C)C(=O)c3ccc(C(=O)c4ccccc4)cc3)sc2c1	-	-	-	-	-8.07
Cc1noc(C)c1CSCC(=O)N(C)CC(=O)Nc1ccccc1Cl	-	-	-	-	-
Cc1nc(C(=O)Nc2cc(F)cc(Cl)c2)sc1C1(C)CC(c2ccccc2)=NO1 (stereo not given)	-	-	-	-	-
O=[N+]([O-])c1ccc(N/N=C\c2cccnc2)nc1	-	-	-	-	-
O=C(N/N=C/c1cccc(C(F)(F)F)c1)c1cc2c(s1)-c1ccccc1CC2	-	-	-7.8	-	-
CC(=O)NNC(=O)c1[nH]c2ccc(Cl)cc2c1-c1ccccc1	-	-	-	-	-
Cc1ccc(-n2nc3c(=O)n(C(C)C(=O)NCCCc4ccccc4)nc(C)c3c2C)cc1 (stereo not given)	-	-	-4.55	-	-
CC(C)Cn1cnc2c(c(-c3ccccc3)c(-c3ccccc3)n2Cc2ccco2)c1=N	-	-	-	-	-11
CN(C)c1ccc(C(CNS(=O)(=O)c2ccc([N+](=O)[O-])cc2)N2CCCC2)cc1 (stereo not given)	-	-	-	-	-
SMILES	RGS4 inh	MrgX1 PAM	MrgX1 antag	MrgX1 agonist	RGS4 act
CCCCCCCCSc1nnc(CSc2nc3nc(C)cc(C)n3n2)o1	-	-	-	-	-8.32
CCOC(=O)c1ccc(N2CCN(C(=O)c3ccccc3)CC2)c(NC(=O)c2ccco2)c1	-	-	-	-	-
Cc1nc(N2CCN(S(=O)(=O)c3ccc(F)cc3)CC2)c2c(-c3cccs3)csc2n1	-	-	-	-	-
N#C/C(=C\c1cccs1)Sc1nc2ccccc2s1	-	-	-5.3	-	-
CCOc1ccc(C(=O)C(CCC(CN(C)C)C(=O)c2ccc(OCC)cc2)CN(C)C)cc1 (stereo not given)	-	.	.	.	-7.95
NNC(=O)CNC(=O)c1cccc(Br)c1	-	6.5	-	-	-
COc1ccc(C2NC(=O)CCC2[N+](=O)[O-])cc1 (stereo not given)	-	-	-	-	-
